# According to ChEMBL document CHEMBL1127645, “Synthesis, structure-activity relationships, and pharmacological evaluation of a series of fluorinated 3-benzyl-5-indolecarboxamides: identification of 4-[[5-[((2R)-2-methyl-4,4,4-trifluorobutyl)carbamoyl]-1-methyl indol- 3-yl]methyl]-3-methoxy-N-[(2-methylphenyl)sulfonyl]benzamide, a potent, …” (J Med Chem, 1994):
# Assays:
# [1] = target: T1, Cysteinyl leukotriene receptor 1 (Cavia porcellus, UniProt Q2NNR5); assay: Inhibition constant for displacement of [3H]LTD4 on guinea pig lung parenchymal membranes; assay type: tissue-based, Lung parenchyma
# T1 sequence (Q2NNR5 whole entry): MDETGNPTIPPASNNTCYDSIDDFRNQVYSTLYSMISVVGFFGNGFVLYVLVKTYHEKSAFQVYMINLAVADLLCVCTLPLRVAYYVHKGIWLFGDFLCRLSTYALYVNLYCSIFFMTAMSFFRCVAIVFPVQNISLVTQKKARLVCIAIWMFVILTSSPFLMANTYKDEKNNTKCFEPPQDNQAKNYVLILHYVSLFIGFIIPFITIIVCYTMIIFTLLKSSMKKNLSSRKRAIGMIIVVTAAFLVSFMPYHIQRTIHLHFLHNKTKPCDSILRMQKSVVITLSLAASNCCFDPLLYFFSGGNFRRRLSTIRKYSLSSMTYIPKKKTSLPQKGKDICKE
# Procedure, shortened: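 Guinea pig lung parenchymal membranes; competitive displacement of [3H]LTD4. Ki taken as mean of two experiments, each run in duplicate on separate membrane batches.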
# [2] = target: T2, Cysteinyl leukotriene receptor 1 (Cavia porcellus) (UniProt Q2NNR5); assay: Binding constant in guinea pig tracheal spirals with LTE4; assay type: tissue-based; settings: Trachea
# T2 sequence (whole entry): T1 sequence (Q2NNR5 whole entry)
# Procedure, shortened: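 Guinea pig tracheal spirals contracted with LTE4 as agonist. Antagonist KB derived from concentration-response curves and reported as -log(KB) (pKB); n = number of concentration-response curves.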
# [3] = system: Cysteinyl leukotriene receptor (Cavia porcellus); assay: Inhibition of percent protection from LTD4-induced dyspnea in a conscious guinea pig administered intravenously
# [4] = target: T2, Cysteinyl leukotriene receptor 1 (Cavia porcellus); assay: Effective dose for the inhibition of percent protection from LTD4-induced dyspnea in a conscious guinea pig administered through oral route; assay type: functional
# Procedure, shortened: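 Conscious guinea pig dyspnea model with LTD4 challenge; percent protection from dyspnea plotted against dose (oral or intravenous). ED50 obtained by regression using at least three doses from the linear portion of the dose-response curve; SEM for percent protection was generally ≤25% at each dose.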
# [5] = organism: Rattus norvegicus; assay: Compound was evaluated for the pharmacokinetic characters in Rat; assay type: ADME, organism-based; settings: in vivo
# [6] = Compound was evaluated for clearance in rat; assay type: ADME, organism-based; settings: in vivo
# [7] = system: Cavia porcellus; assay: (§1) ED50 (p.o.) / ED50 (i.v.) ratio of the compound; assay type: functional
# Procedure, shortened: (§2)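 Ratio of oral ED50 to intravenous ED50 from the conscious guinea pig LTD4-induced dyspnea model, used as an index of oral bioavailability.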
# [8] = Partition coefficient (logP); settings: octanol/water
# [9] = system: Cavia porcellus; assay: Inhibition of protection from LTD4-induced dyspnea in a conscious guinea pig administered through oral route at a dose of 3 umol/kg; assay type: functional
# [10] = system: Cavia porcellus; assay: Percent inhibition of protection from LTD4-induced dyspnea in a conscious guinea pig administered through oral route at a dose of 3 umol/kg; assay type: functional
# [11] = target: Muscarinic acetylcholine receptor (Homo sapiens) (UniProt P20309+P08173+P11229+P08172+P08912); assay: Compound was evaluated for the selectivity of Muscarinic receptors isolated from guinea pig ileum by displacing acetylcholine; assay type: tissue-based; settings: Cavia porcellus, target entry is the homologue from another species
# Procedure, shortened: (§3)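 Isolated-tissue functional selectivity screen, run at a single standard concentration of 10 μM, recording any change in the response to the receptor agonist.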
# [12] = target: Prostaglandin E2 receptor EP2 subtype (Homo sapiens) (UniProt P43116); assay: Compound was evaluated for the selectivity of Prostaglandin 2 receptors isolated from guinea pig ileum by displacing PGE-2; assay type: tissue-based; settings: Cavia porcellus; Trachea; in the assay text read “guinea pig trachea” for “guinea pig ileum”; target entry is the homologue from another species; procedure, shortened: as §3
# [13] = Compound was evaluated for the clearance in dog; assay type: ADME, organism-based, Canis lupus familiaris; settings: in vivo
# [14] = target: T3, Prostaglandin E2 receptor EP1 subtype (Homo sapiens) (UniProt P34995); assay: Compound was evaluated for the selectivity of Prostaglandin 1 receptors isolated from guinea pig ileum by displacing PGE-2; settings: Cavia porcellus, target entry is the homologue from another species
# T3 sequence (whole entry): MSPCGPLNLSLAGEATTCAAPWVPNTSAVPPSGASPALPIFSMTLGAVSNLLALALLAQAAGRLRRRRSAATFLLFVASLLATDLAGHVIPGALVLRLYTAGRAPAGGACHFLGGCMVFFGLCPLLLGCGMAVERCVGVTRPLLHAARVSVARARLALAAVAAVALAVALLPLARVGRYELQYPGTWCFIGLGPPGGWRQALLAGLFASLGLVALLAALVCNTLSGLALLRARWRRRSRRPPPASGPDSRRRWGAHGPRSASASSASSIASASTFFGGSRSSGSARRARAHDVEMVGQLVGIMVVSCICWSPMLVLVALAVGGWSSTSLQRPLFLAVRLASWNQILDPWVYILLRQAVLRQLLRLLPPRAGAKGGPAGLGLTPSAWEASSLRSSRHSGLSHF
# [15] = target: Histamine H1 receptor (Cavia porcellus) (UniProt P31389); assay: Compound was evaluated for the selectivity of Histaminergic 1 receptor isolated from guinea pig ileum by displacing histamine; assay type: tissue-based; procedure, shortened: as §3
# [16] = target: Beta-1 adrenergic receptor (Cavia porcellus) (UniProt B0FL73); assay: Compound was evaluated for the selectivity of Beta 1 adrenergic receptors isolated from guinea pig right atrium by displacing isoproterenol; assay type: functional, tissue-based; settings: Cardiac atrium; procedure, shortened: as §3
# [17] = Compound was evaluated for the oral bioavailability in dog; assay type: ADME, organism-based, Canis lupus familiaris; settings: in vivo, read-out: Bioavailabiility
# [18] = target: T4, Thromboxane A2 receptor (Rattus norvegicus) (UniProt P34978); assay: Compound was evaluated for the selectivity of Thromboxane 1 receptors isolated from rat aorta by displacing U-46,619; assay type: functional, tissue-based; procedure, shortened: as §3
# T4 sequence (whole entry): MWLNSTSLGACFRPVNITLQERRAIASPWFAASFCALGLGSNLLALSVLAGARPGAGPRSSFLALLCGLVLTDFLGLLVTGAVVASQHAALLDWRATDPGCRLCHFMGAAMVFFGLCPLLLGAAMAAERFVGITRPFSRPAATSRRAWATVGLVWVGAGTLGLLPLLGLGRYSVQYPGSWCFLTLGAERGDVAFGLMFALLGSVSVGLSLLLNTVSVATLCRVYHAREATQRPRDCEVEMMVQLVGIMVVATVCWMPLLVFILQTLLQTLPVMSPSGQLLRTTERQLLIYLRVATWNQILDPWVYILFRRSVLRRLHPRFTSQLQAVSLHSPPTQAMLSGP
# [19] = Compound was evaluated for the oral bioavailability in rat; assay type: ADME, organism-based; settings: in vivo, read-out: Bioavailabiility
# [20] = Bioavailability in guinea pig; assay type: ADME, organism-based, Cavia porcellus; settings: in vivo
# [21] = as §1; assay type: functional; procedure, shortened: as §2
# [22] = Clearance in guinea pig; assay type: ADME, organism-based, Cavia porcellus; settings: in vivo
# [23] = target: Alpha-2 adrenergic receptor (Mus musculus) (UniProt P30545+Q01338+Q01337); assay: Compound was evaluated for the selectivity of alpha 2 adrenergic receptors isolated from mouse vas deferens by displacing clonidine; assay type: functional, tissue-based; procedure, shortened: as §3
# Sequence of Beta-1 adrenergic receptor (Cavia porcellus) (B0FL73 1-467): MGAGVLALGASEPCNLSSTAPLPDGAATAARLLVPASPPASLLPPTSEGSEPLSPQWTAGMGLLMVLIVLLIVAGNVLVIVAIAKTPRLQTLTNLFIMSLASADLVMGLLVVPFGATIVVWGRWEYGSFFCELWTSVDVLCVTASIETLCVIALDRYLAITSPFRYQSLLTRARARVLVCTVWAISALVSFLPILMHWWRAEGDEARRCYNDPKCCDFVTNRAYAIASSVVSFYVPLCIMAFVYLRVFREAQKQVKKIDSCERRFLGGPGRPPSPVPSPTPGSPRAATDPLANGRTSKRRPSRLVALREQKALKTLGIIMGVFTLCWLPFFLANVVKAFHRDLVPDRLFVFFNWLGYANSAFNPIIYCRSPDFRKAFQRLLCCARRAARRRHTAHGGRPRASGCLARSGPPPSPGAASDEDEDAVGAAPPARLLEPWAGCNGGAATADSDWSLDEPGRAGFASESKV
# Sequence of Histamine H1 receptor (Cavia porcellus) (P31389 whole entry): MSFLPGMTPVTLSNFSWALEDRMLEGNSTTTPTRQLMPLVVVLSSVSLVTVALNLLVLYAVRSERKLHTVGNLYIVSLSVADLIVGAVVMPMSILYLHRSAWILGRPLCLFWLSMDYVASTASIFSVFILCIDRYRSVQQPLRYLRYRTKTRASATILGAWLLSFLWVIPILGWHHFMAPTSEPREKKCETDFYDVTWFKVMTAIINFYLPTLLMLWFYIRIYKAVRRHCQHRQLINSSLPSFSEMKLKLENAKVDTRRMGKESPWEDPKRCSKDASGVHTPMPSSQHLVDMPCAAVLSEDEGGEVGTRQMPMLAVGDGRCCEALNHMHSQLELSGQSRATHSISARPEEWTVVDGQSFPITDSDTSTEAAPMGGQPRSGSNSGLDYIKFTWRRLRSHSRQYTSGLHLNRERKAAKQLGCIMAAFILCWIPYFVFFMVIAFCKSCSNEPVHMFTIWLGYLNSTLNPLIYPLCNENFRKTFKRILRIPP
# Sequence of Prostaglandin E2 receptor EP2 subtype (Homo sapiens) (P43116 whole entry): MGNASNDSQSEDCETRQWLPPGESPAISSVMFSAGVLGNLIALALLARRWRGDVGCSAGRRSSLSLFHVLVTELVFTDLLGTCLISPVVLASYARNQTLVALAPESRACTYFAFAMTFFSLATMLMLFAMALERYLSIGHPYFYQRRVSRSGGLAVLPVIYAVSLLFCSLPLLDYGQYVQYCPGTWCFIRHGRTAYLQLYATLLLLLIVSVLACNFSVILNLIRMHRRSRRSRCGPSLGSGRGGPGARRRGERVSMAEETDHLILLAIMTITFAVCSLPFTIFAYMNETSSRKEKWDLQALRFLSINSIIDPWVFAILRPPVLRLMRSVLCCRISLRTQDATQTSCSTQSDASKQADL
SMILES,Ki [1] [nM],pKB [2],ED50 [3] [µmol/kg],ED50 [4] [µmol/kg],further results
C=C(CNC(=O)c1ccc2c(c1)c(Cc1ccc(C(=O)NS(=O)(=O)c3ccccc3C)cc1OC)cn2C)CC(F)(F)F,3.8,–,–,–,–
CCC(CNC(=O)c1ccc2c(c1)c(Cc1ccc(C(=O)NS(=O)(=O)c3ccccc3C)cc1OC)cn2CC)C(F)(F)F (stereo unspecified),5.3,9,–,–,–
COc1cc(C(=O)NS(=O)(=O)c2ccccc2C)ccc1Cc1cn(C)c2ccc(C(=O)NC[C@@H](C)CC(F)(F)F)cc12,1.45,9.28,0.047,3.73,Pharmacokinetic [5]: 23%; clearance [6]: 0.1 L/h/kg; Ratio [7]: 79
CCC(CNC(=O)c1ccc2c(c1)c(Cc1ccc(C(=O)NS(=O)(=O)c3ccccc3C)cc1OC)cn2C)CC(F)(F)F (stereo unspecified),5.3,9.6,0.047,2.64,logP [8]: 6.45; Ratio [7]: 56
COc1cc(C(=O)NS(=O)(=O)c2ccccc2C)ccc1Cc1cn(C)c2ccc(C(=O)NCCC(C(F)(F)F)C(F)(F)F)cc12,1.2,9.3,–,–,inhibition in vivo at 3 µmol/kg [10]: 19%
COc1cc(C(=O)NS(=O)(=O)c2ccccc2C)ccc1Cc1cn(C)c2ccc(C(=O)NCC3CCCC3)cc12,3.2,8.4,0.69,19.2,Ratio [7]: 28
COc1cc(C(=O)O)ccc1Cc1cn(C)c2ccc(C(=O)NCC(C)CC(F)(F)F)cc12 (stereo unspecified),–,–,–,–,logP [8]: 5.12
COc1cc(C(=O)NS(=O)(=O)c2ccccc2C)ccc1Cc1cn(C)c2ccc(C(=O)NCC(C)(C)CC(F)(F)F)cc12,2.2,8.9,–,–,–
CCC(C)CNC(=O)c1ccc2c(c1)c(Cc1ccc(C(=O)O)cc1OC)cn2C (stereo unspecified),–,–,–,–,logP [8]: 4.86
COc1cc(C(=O)NS(=O)(=O)c2ccccc2C)ccc1Cc1cn(C)c2ccc(C(=O)NC[C@H](C)CC(F)(F)F)cc12,0.42,10.1,0.022,1.14,pKB [11]: < 5; pKB [12]: < 5; clearance [13]: 0.31 L/h/kg; pKB [14]: 5.23; pKB [15]: < 5; pKB [16]: < 5; bioavailability [17]: 38%; pKB [18]: < 5; bioavailability [19]: 33%; bioavailability [20]: 15%; clearance [6]: 0.07 L/h/kg; Ratio [21]: 52; clearance [22]: 0.85 L/h/kg; pKB [23]: < 5

# Second part, led by results:
Ki [1] [nM],pKB [2],ED50 [3] [µmol/kg],ED50 [4] [µmol/kg],SMILES,further results
4.7,8,1.09,14.7,CCC(CC)CNC(=O)c1ccc2c(c1)c(Cc1ccc(C(=O)NS(=O)(=O)c3ccccc3C)cc1OC)cn2C,–
5,8.8,–,–,CCCCC(CNC(=O)c1ccc2c(c1)c(Cc1ccc(C(=O)NS(=O)(=O)c3ccccc3C)cc1OC)cn2C)C(F)(F)F (stereo unspecified),–
2.4,9.3,–,2.5,CCC(CNC(=O)c1ccc2c(c1)c(Cc1ccc(C(=O)NS(=O)(=O)c3ccccc3Br)cc1OC)cn2C)CC(F)(F)F (stereo unspecified),–
4.6,–,–,–,COc1cc(C(=O)NS(=O)(=O)c2ccccc2C)ccc1Cc1cn(C)c2ccc(C(=O)NCC3(CC(F)(F)F)CC3)cc12,–
1.3,8.6,–,–,COc1cc(C(=O)NS(=O)(=O)c2ccccc2C)ccc1Cc1cn(C)c2ccc(C(=O)NCC3CC(F)(F)C(F)(F)C3)cc12,inhibition in vivo at 3 µmol/kg [9]: 11%
7.3,–,–,–,COc1cc(C(=O)NS(=O)(=O)c2ccccc2C)ccc1Cc1cn(C)c2ccc(C(=O)NCCC(C)C(F)(F)F)cc12 (stereo unspecified),logP [8]: 6.3
